In experiment [1] the test system is endogenous H3K14ac / histone H3 in HEK293 cells. The format is cell-based. To be noted: anti-Flag IP, anti-H3K14ac immunoblot. In outline: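 HEK293 cells were seeded at 300,000 per 6 cm dish and lipofection-transfected with Flag-tagged MORF N-terminal constructs (aa 1–352, or aa 1–215 lacking PHD1/2). After about 48 h, cells were lysed in buffer with 150 mM KCl and immunoprecipitated on anti-Flag M2 agarose. Beads were washed extensively and eluted in 50 mM phosphoric acid. Blots were probed with anti-Flag, anti-H3K14ac and anti-H3. Where indicated, TSA (3 μM) was added to the medium 6 h before harvest.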
On the technique in general: A western blot detects proteins with antibodies after separation by electrophoresis.

In the next experiment the test system is HEK293 cells. The experiment is described as follows: Live green fluorescence microscopy of GFP-MORF constructs. Type of experiment: cell-based. To be noted: 18 h post-transfection.

B1: N-MORF: entire N-terminal region of MORF (amino acids 1–352), Flag-tag fusion (protein)
chain: MVKLANPLYTEWILEAIQKIKKQKQRPSEERICHAVSTSHGLDKKTVSEQLELSVQDGSVLKVTNKGLASYKDPDNPGRFSSVKPGTFPKSAKGSRGSCNDLRNVDWNKLLRRAIEGLEEPNGSSLKNIEKYLRSQSDLTSTTNNPAFQQRLRLGAKRAVNNGRLLKDGPQYRVNYGSLDGKGAPQYPSAFPSSLPPVSLLPHEKDQPRADPIPICSFCLGTKESNREKKPEELLSCADCGSSGHPSCLKFCPELTTNVKALRWQCIECKTCSACRVQGRNADNMLFCDSCDRGFHMECCDPPLSRMPKGMWICQVCRPKKKGRKLLHEKAAQIKRRYAKPIGRPKNKLKQR
modifications: left off: Flag, end not stated, kept
For the molecule B1, the “Co-immunoprecipitation of endogenous H3K14ac” value in experiment [1] is reported as “co-immunoprecipitated endogenous H3K14ac”.

B2: GFP-N-MORF: GFP-tagged N-MORF (amino acids 1–352) (protein, UniProt Q8WYB5 1-352, looked up, fragment)
chain: MVKLANPLYTEWILEAIQKIKKQKQRPSEERICHAVSTSHGLDKKTVSEQLELSVQDGSVLKVTNKGLASYKDPDNPGRFSSVKPGTFPKSAKGSRGSCNDLRNVDWNKLLRRAIEGLEEPNGSSLKNIEKYLRSQSDLTSTTNNPAFQQRLRLGAKRAVNNGRLLKDGPQYRVNYGSLDGKGAPQYPSAFPSSLPPVSLLPHEKDQPRADPIPICSFCLGTKESNREKKPEELLSCADCGSSGHPSCLKFCPELTTNVKALRWQCIECKTCSACRVQGRNADNMLFCDSCDRGFHMECCDPPLSRMPKGMWICQVCRPKKKGRKLLHEKAAQIKRRYAKPIGRPKNKLKQR
modifications: GFP tag
Consider B2, for which the “Subcellular localization of GFP-MORF construct” value with HEK293 cells is “clearly associated with chromatin forming nuclear speckles”.

B3: N-MORFΔPHD1/2: N-MORF (amino acids 1–215) in which the PHD1/2 fingers are deleted, Flag-tag fusion (protein)
chain: MVKLANPLYTEWILEAIQKIKKQKQRPSEERICHAVSTSHGLDKKTVSEQLELSVQDGSVLKVTNKGLASYKDPDNPGRFSSVKPGTFPKSAKGSRGSCNDLRNVDWNKLLRRAIEGLEEPNGSSLKNIEKYLRSQSDLTSTTNNPAFQQRLRLGAKRAVNNGRLLKDGPQYRVNYGSLDGKGAPQYPSAFPSSLPPVSLLPHEKDQPRADPIPI
modifications: left off: Flag, end not stated, kept
As to B3, the “Co-immunoprecipitation of endogenous H3K14ac” value in experiment [1] is listed as “unable to pull down acetylated histone H3”.

B4: GFP-N-MORFΔPHD1/2: GFP-tagged N-MORFΔPHD1/2 (amino acids 1–215) (protein, UniProt Q8WYB5 1-215, looked up, fragment)
chain: MVKLANPLYTEWILEAIQKIKKQKQRPSEERICHAVSTSHGLDKKTVSEQLELSVQDGSVLKVTNKGLASYKDPDNPGRFSSVKPGTFPKSAKGSRGSCNDLRNVDWNKLLRRAIEGLEEPNGSSLKNIEKYLRSQSDLTSTTNNPAFQQRLRLGAKRAVNNGRLLKDGPQYRVNYGSLDGKGAPQYPSAFPSSLPPVSLLPHEKDQPRADPIPI
modifications: GFP tag
On to B4, for which, in the experiment on HEK293 cells, the “Subcellular localization of GFP-MORF construct” value is reported as “evenly dispersed in the nucleus”.

Values taken from paper PMC3502708 (Journal of molecular biology, 2012).
